Experimental data reported in ChEMBL document CHEMBL2062526, “Tandem synthesis and in vitro antiplasmodial evaluation of new naphtho[2,1-d]thiazole derivatives” (Eur J Med Chem, 2012).

How the values were obtained:
Plasmodium falciparum = assay: Antiplasmodial activity against multidrug-resistant Plasmodium falciparum K1 ring stage after 72 hrs by […] Green fluorescence-based assay; type: functional, organism-based; conditions: K1, 72 h
[1] = Cytotoxicity against human HepG2 cells after 72 hrs by MTT assay; type: cell-based
Procedure, shortened: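 HepG2 cells seeded at 5×10^3/well in RPMI with 10% FBS, L-glutamine, penicillin/streptomycin, 37 °C under 6% CO₂/14% O₂/80% N₂. Compounds added after 24 h, 72 h exposure, duplicate wells. MTT (5 mg/mL stock) for 2 h, formazan dissolved in DMSO, A570 with 630 nm reference. Viability relative to untreated cells. CC50 from non-linear regression, mean of three independent experiments.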

[2] = Selectivity index, ratio of CC50 for human HepG2 cells to IC50 for multidrug-resistant Plasmodium falciparum K1 ring stage; type: functional
Procedure, shortened: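 SI = CC50 (HepG2)/IC50 (K1). HepG2 MTT: 5×10^3 cells/well, 24 h preculture, compound 72 h, 37 °C; MTT 2 h, formazan in DMSO, A570 (ref 630 nm); duplicates, CC50 by non-linear regression, mean of three experiments. K1 IC50 by 72 h SYBR Green assay on sorbitol-synchronized rings.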

Row | SMILES | IC50 (Plasmodium falciparum) [µM] | CC50 at 72 h [1] [µM] | Ratio CC50/IC50 [2]
1 | COc1cc2cc(S(=O)(=O)c3ccc(C)cc3)c3nc(C)sc3c2cc1OC | > 25 | > 125 | –
2 | Cc1nc2c(S(=O)(=O)c3ccc(Cl)cc3)cc3cc(F)ccc3c2s1 | – | 3.4 | –
3 | Cc1nc2c(S(=O)(=O)c3ccccc3)c(N)c3ccccc3c2s1 | > 25 | > 500 | –
4 | Cc1ccc(S(=O)(=O)c2c(N)c3cc(F)ccc3c3sc(C)nc23)cc1 | – | 0.2 | –
5 | Cc1ccc2cc(S(=O)(=O)c3ccccc3)c3nc(C)sc3c2c1 | 4.8 | > 125 | >26
6 | Cc1nc2c(S(=O)(=O)c3ccccc3)c(N)c3cc(F)ccc3c2s1 | > 25 | > 500 | –
7 | Cc1nc2c(S(=O)(=O)c3ccccc3)cc3cc(F)ccc3c2s1 | > 25 | 26 | <1
8 | Cc1nc2c(S(=O)(=O)c3ccc(Cl)cc3)c(N)c3cc(F)ccc3c2s1 | – | 0.5 | –
9 | Cc1nc2c(S(=O)(=O)c3ccc(Cl)cc3)cc3ccccc3c2s1 | – | 6 | –
10 | Cc1nc2c(S(=O)(=O)c3ccccc3)cc3ccccc3c2s1 | > 25 | 11.3 | <0.5
11 | Cc1ccc(S(=O)(=O)c2cc3cc(F)ccc3c3sc(C)nc23)cc1 | – | 3.1 | –
12 | Cc1ccc(S(=O)(=O)c2c(N)c3ccccc3c3sc(C)nc23)cc1 | – | 0.2 | –
13 | Cc1nc2c(S(=O)(=O)c3ccc(Cl)cc3)c(N)c3ccccc3c2s1 | – | 1 | –
14 | COc1cc2cc(S(=O)(=O)c3ccc(Cl)cc3)c3nc(C)sc3c2cc1OC | > 25 | > 31.2 | –
15 | COc1cc2cc(S(=O)(=O)c3ccccc3)c3nc(C)sc3c2cc1OC | 2.7 | > 125 | >45
16 | Cc1ccc(S(=O)(=O)c2cc3ccc(C)cc3c3sc(C)nc23)cc1 | > 25 | > 250 | –
17 | C[C@H]1c2cccc(O)c2C(=O)C2=C(O)[C@]3(O)C(=O)C(C(N)=O)=C(O)[C@@H](N(C)C)[C@@H]3[C@@H](O)[C@@H]21.O [DOXYCYCLINE] | – | – | 4
18 | Cc1ccc(S(=O)(=O)c2cc3ccccc3c3sc(C)nc23)cc1 | – | 2.2 | –
